Calls of active or inactive are those of the source. The calls are words filed in the database; no cut-off is given here.

The values that follow come from ChEMBL document CHEMBL2321728, “Vectorization efforts to increase Gram-negative intracellular drug concentration: a case study on HldE-K inhibitors” (J Med Chem, 2013).

Test [1] deals with Escherichia coli. The test is described as follows: Antimicrobial activity against wild type Escherichia coli K1 measured after overnight incubation by serial dilution method in presence of erythromycin. The class given is functional.
Test [2] relates to Escherichia coli. Description: Antimicrobial activity against acrAB, tolC-deficient Escherichia coli str. K-12 substr. MG1655 measured after overnight incubation by serial dilution method in presence of erythromycin in iron depleted medium. It counts as functional. The method, boiled down: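 MIC in M9 medium supplemented with D-glucose, thiamine, casein and apotransferrin (M9S), which is the iron-depleted medium. Erythromycin at 0.13 μg/mL. Inoculum 5 × 10^5 CFU/mL. Compound serial dilutions in 2% DMSO, overnight at 35 °C, visual read-out.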

Test [3] has as its system Escherichia coli. Description: Antimicrobial activity against acrAB, tolC-deficient Escherichia coli str. K-12 substr. MG1655 measured after overnight incubation by serial dilution method in presence of erythromycin. It counts as functional.
Test [4] is described as follows: Inhibition of Escherichia coli HldE-kinase preincubated for 30 mins prior to substrate addition measured after 30 mins by luminescence assay. The method, boiled down: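 E. coli HldE (3 nM) preincubated with inhibitor for 30 min at room temperature in pH 7.5 Hepes buffer with MnCl2, KCl, Triton X-100, DTT and MBP. Reaction started with 0.2 μM β-heptose 7-phosphate and 0.2 μM ATP, run 30 min at room temperature. Remaining ATP measured by luciferase/luciferin luminescence. IC50 from 6–10 concentrations fitted to a Langmuir model.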

Test [5] relates to Escherichia coli. The test is described as follows: Antimicrobial activity against tolC-deficient Escherichia coli K1 assessed as inhibition of LPS biosynthesis at 32 ug/ml after 5 hrs by SDS-PAGE analysis. It counts as functional, organism-based. The method, boiled down:
(§1)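 LB-grown exponential cells (OD about 0.15) diluted to 5 × 10^5 CFU/mL and exposed to compound (water/DMSO 50/50) at 37 °C for about 5 h, to OD 0.2–0.4. OD-normalized pellets lysed in SDS/β-mercaptoethanol at 95–100 °C, then proteinase K 1 h at 55 °C. LPS resolved by 16% SDS-PAGE and silver stained.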

Test [6] concerns Escherichia coli. Description: Antimicrobial activity against tolC-deficient Escherichia coli K1 measured after overnight incubation by serial dilution method in presence of erythromycin. The class given is functional.
Test [7] has as its system Escherichia coli. Description: Antimicrobial activity against wild type Escherichia coli K1 after overnight incubation by checkerboard assay. The class given is functional. The method, boiled down:
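Checkerboard against E. coli K1 (018:K1:H7) wild type. Early to log phase preculture suspended in ca-MHB to a final inoculum of 5 × 10^5 CFU/mL. Combined serial dilutions of kanamycin, the unvectorized inhibitor or bis(3-aminopropyl)amine with erythromycin, in 2% DMSO. Incubated overnight at 35 °C; MIC of each combination read by visual inspection.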

Test [8] concerns Escherichia coli. The test is described as follows: Antimicrobial activity against wild type Escherichia coli K1 assessed as inhibition of LPS biosynthesis at 30 ug/ml after 5 hrs by SDS-PAGE analysis. It counts as functional, organism-based. The method, boiled down: as §1

For orientation: MIC means the lowest concentration found to suppress growth. Broadly, the IC50 is the point on the concentration scale where inhibition reaches its midpoint. As to `O=S(=O)(NCCOc1ccc2sc(CNc3nncc(-c4c(Cl)cccc4Cl)n3)nc2c1)c1ccc(O)c(O)c1`, the minimum inhibitory concentration (MIC) in test [1] is > 64 µg/mL; in test [2] it was 2 µg/mL; in test [3], 4 µg/mL. Besides, in test [4], the IC50 worked out at 33 nM.
The corresponding values for `O=C(NCCOc1ccc2sc(CNc3nncc(-c4c(Cl)cccc4Cl)n3)nc2c1)[C@@H]1CSC(c2ccccc2O)=N1` are > 32 µg/mL, > 32 µg/mL, > 32 µg/mL and 660 nM.
For `Cn1nc(O)c(=O)nc1SCCOc1ccc2sc(CNc3nncc(-c4c(Cl)cccc4Cl)n3)nc2c1` the same measures were > 64 µg/mL, 1 µg/mL, 2 µg/mL and 25 nM.
Take `Cc1cc(NCCN(C)C)cc(C)c1-c1cnnc(NCc2nc3cc(OCCN)ccc3s2)n1`: the inhibition result in test [5] is “inactive”. Further, the MIC in test [6] and in test [1] was > 64 µg/mL each time. In test [4], this molecule gave an IC50 of 1400 nM.
Take `O=C(O)COc1ccc2sc(CNc3nncc(-c4c(Cl)cccc4Cl)n3)nc2c1`: the minimum inhibitory concentration (MIC) in test [1] is > 64 µg/mL. The molecule further came in with a 50% inhibitory concentration (IC50) in test [4] of 19 nM.
Consider `CC[C@H]1OC(=O)[C@H](C)[C@@H](O[C@H]2C[C@@](C)(OC)[C@@H](O)[C@H](C)O2)[C@H](C)[C@@H](O[C@@H]2O[C@H](C)C[C@H](N(C)C)[C@H]2O)[C@](C)(O)C[C@@H](C)C(=O)[C@H](C)[C@@H](O)[C@]1(C)O` [ERYTHROMYCIN], for which the MIC in test [7] is 16 µg/mL.
For `Cc1cc(NC(=O)CN(C)C)cc(C)c1-c1cnnc(NCc2nc3cc(O)ccc3s2)n1`, the minimal inhibitory concentration (MIC) is > 64 µg/mL in test [1] and 16 µg/mL in test [3]. This molecule yielded an IC50 in test [4] of 880 nM.
On to `NC[C@H]1O[C@H](O[C@H]2[C@H](O)[C@@H](O[C@H]3O[C@H](Cn4cc(CNC(=O)COc5ccc6sc(CNc7nncc(-c8c(Cl)cccc8Cl)n7)nc6c5)nn4)[C@@H](O)[C@H](N)[C@H]3O)[C@H](N)C[C@@H]2N)[C@H](O)[C@@H](O)[C@@H]1O`, for which the inhibition entry in test [8] is “inactive”. The MIC in test [6] is 2 µg/mL; in test [1], 8 µg/mL; in test [3], 4 µg/mL. This molecule came in with an IC50 in test [4] of 98 nM.
For `O=C(COc1ccc2sc(CNc3nncc(-c4c(Cl)cccc4Cl)n3)nc2c1)OCc1cc(=O)c(O)cn1O`, the MIC is > 64 µg/mL in test [1], 32 µg/mL in test [2] and > 64 µg/mL in test [3]. For the same molecule, the concentration for half-maximal inhibition (IC50) in test [4] came out at 30 nM.
Take `CS(=O)(=O)NC(=O)COc1ccc2sc(CNc3nncc(-c4c(Cl)cccc4Cl)n3)nc2c1`: the MIC is > 64 µg/mL in test [1], 16 µg/mL in test [2] and 16 µg/mL in test [3]. Further, the IC50 in test [4] was found to be 16 nM.
Take `CCN1CCN(C(=O)NCCOc2ccc3sc(CNc4nncc(-c5c(C)cccc5O)n4)nc3c2)C(=O)C1=O`: the minimum inhibitory concentration (MIC) is > 32 µg/mL in test [1], 8 µg/mL in test [2] and > 32 µg/mL in test [3]. In test [4], this molecule yielded an IC50 of 520 nM.
On to `COc1ccc2sc(CNc3nncc(-c4c(C)cc(NCCN(C)C)cc4C)n3)nc2c1`, for which the MIC in test [1] was > 64 µg/mL; in test [3], 32 µg/mL. In test [4], this molecule yielded an IC50 of 82 nM.
Take `O=C(NCCOc1ccc2sc(CNc3nncc(-c4c(Cl)cccc4Cl)n3)nc2c1)c1cc(=O)c(O)co1`: the minimal inhibitory concentration (MIC) in test [1] was > 64 µg/mL; in test [2], 2 µg/mL; in test [3], > 64 µg/mL. The molecule further had a 50% inhibitory concentration (IC50) in test [4] of 71 nM.
For `CN1CCN(CCOc2ccc3sc(CNc4nncc(-c5c(Cl)cccc5Cl)n4)nc3c2)CC1`, the inhibition result in test [5] was “inactive”. In addition, the MIC was 32 µg/mL in test [6] and > 64 µg/mL in test [1]. In addition, the IC50 in test [4] turned out to be 110 nM.
For `O=C(COc1ccc2sc(CNc3nncc(-c4c(Cl)cccc4Cl)n3)nc2c1)NCCO`, the inhibition entry in test [5] was “Active”. In addition, the MIC in test [1] was > 64 µg/mL. Also, the IC50 in test [4] was 55 nM.
For the molecule `Cc1cc(NCCN(C)C)cc(C)c1-c1cnnc(NCc2nc3cc(O)ccc3s2)n1`, the results for the MIC in test [1] and in test [3] were > 64 µg/mL and 16 µg/mL, respectively. In test [4], this molecule registered a 50% inhibitory concentration (IC50) of 780 nM.
As to `NCCCN(CCCN)CCOc1ccc2sc(CNc3nncc(-c4c(Cl)cccc4Cl)n3)nc2c1`, in test [5], the inhibition result is “inactive”. Besides, the results for the minimal inhibitory concentration (MIC) in test [6] and in test [1] were 2 µg/mL and 4 µg/mL, respectively. The molecule also yielded an IC50 in test [4] of 630 nM.
For `NCCN(CCN)CCNC(=O)COc1ccc2sc(CNc3nncc(-c4c(Cl)cccc4Cl)n3)nc2c1` the same measures were “inactive”, 4 µg/mL, 8 µg/mL and 580 nM.
As to `NCCNCCNC(=O)COc1ccc2sc(CNc3nncc(-c4c(Cl)cccc4Cl)n3)nc2c1`, the inhibition result in test [5] was “inactive”. Moreover, the values for the minimal inhibitory concentration (MIC) in test [6] and in test [1] were 8 µg/mL and 32 µg/mL, respectively. The molecule further came in with an IC50 in test [4] of 110 nM.
Molecule `COc1ccc2sc(CNc3nncc(-c4c(C)cccc4O)n3)nc2c1` showed a half-maximal inhibitory concentration (IC50) in test [4] of 69 nM.
With `NCCCN(CCCN)C(=O)COc1ccc2sc(CNc3nncc(-c4c(Cl)cccc4Cl)n3)nc2c1`, in test [5], the inhibition result was “inactive”. Also, the MIC was found to be 4 µg/mL in test [6] and 8 µg/mL in test [1]. Inhibition in test [4] was half-maximal at 510 nM (IC50).
Regarding `NC[C@H]1O[C@H](O[C@H]2[C@H](O)[C@@H](O[C@H]3O[C@H](CO)[C@@H](O)[C@H](N)[C@H]3O)[C@H](N)C[C@@H]2N)[C@H](O)[C@@H](O)[C@@H]1O` [KANAMYCIN], the minimum inhibitory concentration (MIC) in test [7] was 8 µg/mL.
Turning to `CN(C)CC(CN(C)C)NC(=O)COc1ccc2sc(CNc3nncc(-c4c(Cl)cccc4Cl)n3)nc2c1`, the inhibition result in test [5] was “inactive”. Also, the MIC is 32 µg/mL in test [6] and > 64 µg/mL in test [1]. Further, half-maximal inhibition in test [4] (IC50) required 420 nM.
Regarding `O=C(COc1ccc2sc(CNc3nncc(-c4c(Cl)cccc4Cl)n3)nc2c1)NO`, the values for the MIC in test [1], in test [2] and in test [3] were > 64 µg/mL, 1 µg/mL and 2 µg/mL, respectively. In test [4], this molecule yielded an IC50 of 1 nM.
